Mdm2 MdmX PPI – inhibitors of human Mdm2-MdmX association, primary screen, cell-based, luminescence, split luciferase, SaOS-2, uHTS | Protein Mdm4 (Homo sapiens) + E3 ubiquitin-protein ligase Mdm2 (Homo sapiens), … | SaOS-2 split-luciferase Mdm2/MdmX complementation | inhibition, % at 8 µM | hit rate 3% among 330,000 | AID 485346, 2010;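 active = inhibition of at least 50% at 8 µM in the primary screen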
Target sequence (O15151 whole entry, looked up): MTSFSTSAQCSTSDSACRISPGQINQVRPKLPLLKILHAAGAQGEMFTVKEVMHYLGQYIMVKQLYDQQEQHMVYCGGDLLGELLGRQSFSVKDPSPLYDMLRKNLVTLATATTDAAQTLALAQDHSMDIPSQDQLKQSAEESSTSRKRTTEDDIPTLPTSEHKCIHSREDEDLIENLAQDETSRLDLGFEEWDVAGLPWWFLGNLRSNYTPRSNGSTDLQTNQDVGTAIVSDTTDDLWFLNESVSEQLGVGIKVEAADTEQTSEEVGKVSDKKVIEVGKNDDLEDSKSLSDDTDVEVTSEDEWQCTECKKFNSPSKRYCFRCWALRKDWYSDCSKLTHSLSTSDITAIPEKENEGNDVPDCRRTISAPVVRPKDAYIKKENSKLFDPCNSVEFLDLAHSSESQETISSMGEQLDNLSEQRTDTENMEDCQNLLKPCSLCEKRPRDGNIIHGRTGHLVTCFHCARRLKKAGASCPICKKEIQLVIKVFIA
Target sequence (Q00987 whole entry, looked up): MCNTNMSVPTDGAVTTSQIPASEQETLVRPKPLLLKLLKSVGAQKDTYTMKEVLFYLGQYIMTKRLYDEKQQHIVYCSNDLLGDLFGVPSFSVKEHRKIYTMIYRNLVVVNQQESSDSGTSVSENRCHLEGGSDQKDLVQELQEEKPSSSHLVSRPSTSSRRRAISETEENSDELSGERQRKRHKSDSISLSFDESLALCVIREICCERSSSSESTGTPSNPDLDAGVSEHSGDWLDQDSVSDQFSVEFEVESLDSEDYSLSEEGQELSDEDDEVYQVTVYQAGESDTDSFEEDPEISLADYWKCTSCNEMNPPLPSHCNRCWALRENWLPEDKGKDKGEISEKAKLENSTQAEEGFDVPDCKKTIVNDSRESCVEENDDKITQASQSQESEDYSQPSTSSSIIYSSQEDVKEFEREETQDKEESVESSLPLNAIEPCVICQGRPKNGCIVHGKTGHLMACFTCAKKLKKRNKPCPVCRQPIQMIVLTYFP
T cruzi inh – inhibitors of intracellular T. cruzi growth, primary screen, luminescence, NIH3T3 host cells. T. cruzi beta-gal in NIH3T3, 90 h. inhibition, % (concentration not given with the values). hit rate 1.4% among 300,000;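 active = mean inhibition across valid replicates above about 55%, limit read from the data; inconclusive = mean below that limit but half or more replicates reach it; inactive = mean below it, under half of replicates reach it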;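 note: signal also drops with host cell toxicity which is not excluded here; 0% = plate median of DMSO wells and 100% = zero luminescence signal; higher percent means less beta-gal luminescence so fewer parasites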
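System – NIH/3T3 host cells with β-galactosidase reporter T. cruzi · Doses – single 50 nL compound addition per well in DMSO · Reagent – 5000 T. cruzi trypomastigotes/well · Medium – Low-serum DMEM with 2% FBS · Timing – ≥90 h infection period, 3 h prior cell attachment · Evaluation – parasite load inhibition, % · Technique – GalScreen luminescence, 60 min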
Beta cell apopt – inhibitors of cytokine-induced beta cell apoptosis, primary screen, luminescence; INS-1E cytokine-induced death, ATP luminescence, 48 h; percent of positive-control rescue, neutral wells zero; protection from apoptosis, % (concentration not given with the values); hit rate 0.8% among 300,000;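 active = Every replicate reaches about 75%, or at least half do and their mean reaches it too, limit read from the data; inconclusive = At least half of replicates reach the limit but their mean does not; inactive = Under half of replicates reach the limit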;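 note: 0% = cytokine-treated negative control wells and 100% = positive control rescue; higher means more ATP so stronger rescue from cytokine killing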
NLRP3 yeast inh – NALP3 inflammasome inhibitors in reconstituted yeast, primary screen, luminescence, uHTS; hit rate 0.39% among 330,000; Yeast reconstituted NLRP3/ASC/caspase-1, beta-gal luminescence, 24 h; AID 2825, 2010; inhibition, % at 10 µM;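 active = inhibition of 50% or more; inactive = inhibition below 50%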;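 note: plate controls were induced DMSO wells for no effect and uninduced yeast grown without galactose for full effect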
CSC inhib – cancer stem cell viability inhibitors, primary screen, luminescence. hit rate 1.1% among 300,000. cancer stem cell-like cells viability. inhibition, % at 7.5 µM. AID 2717, 2010; in the data active = inhibition above about 75%; inconclusive = no clear call, values can overlap the other calls; tested in HMLE shEcad cells
Calb FLC – C. albicans growth inhibition with fluconazole, primary screen, CaCi-2 strain, Alamar Blue fluorescence; growth inhibition, % (test concentration not listed); hit rate 0.57% among 300,000; C. albicans CaCi-2 (fluconazole-resistant clinical isolate) + fluconazole, 48 h;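 active = growth inhibition above about 58% in most replicates, limit read from the data, passing the limit was not always enough; inconclusive = exactly half the replicates above a set limit; inactive = most replicates below a set limit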;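 note: all wells also contain fluconazole at 8 µg/ml as a sub-toxic cotreatment; 0% = median of DMSO wells and 100% = median of geldanamycin control wells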
Mdm2-MdmX conf – Mdm2-MdmX complex disruptors, retested hits, confirmation, luminescence, single concentration; shares compounds with Mdm2 MdmX PPI; Mdm2-MdmX binding, luminescent assay; inhibition, % at 8 µM; hit rate 55% among 10,000; AID 489028, 2010; in the data active = inhibition above about 40%
FLuc counter – full-length luciferase signal inhibition, confirmation, counter-screen for Mdm2/MdmX interaction inhibitor project, cell-based, single concentration, SaOS-2; SaOS-2 full-length luciferase counterscreen, luminescence; inhibition, % at 8 µM; hit rate 77% among 6,200; shares compounds with Mdm2 MdmX PPI; AID 504607, 2011;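 active = mean inhibition at 8 µM reaching about 37%, which flags the compound as non-specific, limit read from the data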;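 note: p53-null SaOS-2 cells with luciferase driven by a doxycycline-inducible promoter; compound on cells about two nights before reading with doxycycline added after day one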
* marks the source's active call; other numbers are inactive results. In the library only some 5.3% were active in any assay of this set; here they are far more common.

`COc1ccc(CNC(=O)C[C@H]2C[C@H](C(=O)N3CCCCC3)[C@@]3(CCc4ccccc4)c4[nH]c5ccc(Cl)cc5c4CCN3C2=O)cc1OC` gave Mdm2 MdmX PPI 55* and Mdm2-MdmX conf 1.
`COc1ccc(C(C(=O)NCC2CCCO2)N(C(=O)CNC(=O)c2ccco2)c2ccccc2)cc1OC` (centres undefined) gave Mdm2 MdmX PPI 12, T cruzi inh 11, Beta cell apopt -2, NLRP3 yeast inh 10, CSC inhib 1 and Calb FLC -2.
`CCOC(=O)C1(CCc2ccccc2)CCN(Cc2ccc(OC)cc2)CC1` gave Mdm2 MdmX PPI 14, T cruzi inh 17, Beta cell apopt 7, NLRP3 yeast inh 30, CSC inhib 34 and Calb FLC -25.
For O=C(CSc1ccccn1)Nc1nonc1[N+](=O)[O-] the results were Mdm2 MdmX PPI 95*, T cruzi inh 22, NLRP3 yeast inh 6, Calb FLC 5, Mdm2-MdmX conf 80* and FLuc counter 29.
For O=C1NN(c2ccccc2)C(=O)/C1=C\c1ccc2c(c1)OCO2 the results were Mdm2 MdmX PPI 14, T cruzi inh -19, Beta cell apopt 1, NLRP3 yeast inh -1, CSC inhib -8 and Calb FLC -17.
Screening N/C(=N\c1nc2ccccc2o1)NC(=O)c1ccc(F)cc1 returned Mdm2 MdmX PPI 67*, T cruzi inh -5, Beta cell apopt 12, NLRP3 yeast inh 11, CSC inhib 4, Calb FLC -32 and Mdm2-MdmX conf 8.
`NC(=O)c1ccc(NC(=O)COC(=O)c2c3c(nc4ccccc24)/C(=C\c2cccs2)CCC3)cc1` gave Mdm2 MdmX PPI 85*, T cruzi inh 37, Beta cell apopt 60, NLRP3 yeast inh 1, CSC inhib 115*, Calb FLC 57, Mdm2-MdmX conf 75* and FLuc counter 77*.
For CCOC(=O)C1(CCc2ccccc2)CCN(Cc2c(O)cccc2OC)CC1 the results were Mdm2 MdmX PPI 55*, T cruzi inh 45, Beta cell apopt 20, NLRP3 yeast inh 22, CSC inhib 13, Calb FLC -9 and Mdm2-MdmX conf 26.
Screening COc1ccc2nc(SCC(=O)NC3CCCCC3)[nH]c2c1 returned Mdm2 MdmX PPI 17, T cruzi inh -16, Beta cell apopt -1, NLRP3 yeast inh 12, CSC inhib -5 and Calb FLC -19.
O=C(OCC(=O)N1CCN(C(=O)c2ccco2)CC1)c1cc(-c2ccc(Cl)c(Cl)c2Cl)nc2ccccc12 was read as Mdm2 MdmX PPI 57*, T cruzi inh 31, Beta cell apopt 8, NLRP3 yeast inh 7, CSC inhib 29, Calb FLC -3 and Mdm2-MdmX conf 8.
Screening Cc1cc(NC(=O)C(C)SCC(=O)N(Cc2ccccc2)c2ccccc2)no1 (centres undefined) returned Mdm2 MdmX PPI 67*, T cruzi inh -4, Beta cell apopt 1, NLRP3 yeast inh 5, CSC inhib 16, Calb FLC 3, Mdm2-MdmX conf 45* and FLuc counter 110*.
Screening CC1CCCCN1CC(O)COCCC12CC3CC(CC(C3)C1)C2 (centres undefined) returned Mdm2 MdmX PPI 46, T cruzi inh 47, Beta cell apopt 11, NLRP3 yeast inh 6, CSC inhib 69 and Calb FLC 30.
For Cn1ncc2c(N3CCN(c4ccc(Cl)c(Cl)c4)CC3)ncnc21 the results were Mdm2 MdmX PPI 92*, T cruzi inh 19, Beta cell apopt inconclusive, NLRP3 yeast inh 10, CSC inhib 66, Calb FLC -7, Mdm2-MdmX conf 74* and FLuc counter 99*.
O=C(O)c1ccc(-c2cccc(Cl)c2)o1 was read as Mdm2 MdmX PPI 0, T cruzi inh -10, Beta cell apopt -5, NLRP3 yeast inh 8, CSC inhib 10 and Calb FLC -8.
c1cc(SC2CCCCC2)cc(-c2nc3cnccn3c2NC2CCCCC2)c1 was read as Mdm2 MdmX PPI 89*, Beta cell apopt -2, NLRP3 yeast inh -9, CSC inhib 104* and Mdm2-MdmX conf 29.
Cc1cc(C)c2nc(N3CCCC(C(=O)NCCCN4CCOCC4)C3)sc2c1 (centres undefined) was read as Mdm2 MdmX PPI -2, T cruzi inh 5, Beta cell apopt -1, NLRP3 yeast inh 2, CSC inhib -11 and Calb FLC 3.
For Cc1c(C(=O)Nc2nc(-c3ccccn3)cs2)oc2ccccc12 the results were Mdm2 MdmX PPI 67*, Beta cell apopt 84*, NLRP3 yeast inh 13, CSC inhib 109*, Mdm2-MdmX conf 64* and FLuc counter 47*.
For CCN(c1ccc(OC)cc1)c1ncnc2nc[nH]c12 the results were Mdm2 MdmX PPI 63*, T cruzi inh -4, Beta cell apopt -18, NLRP3 yeast inh 27, CSC inhib -5, Calb FLC -6, Mdm2-MdmX conf 66* and FLuc counter 36*.
COc1ccc(CCN2C(=O)c3[nH]nc(-c4ccccc4O)c3C2c2cccc(Cl)c2)cc1 (centres undefined) was read as Mdm2 MdmX PPI 76*, T cruzi inh 28, Beta cell apopt 40, NLRP3 yeast inh 0, CSC inhib 18, Calb FLC 52, Mdm2-MdmX conf 57* and FLuc counter 74*.
For O=C(CC12CC3CC(CC(C3)C1)C2)N/N=C\c1ccc[nH]1 the results were Mdm2 MdmX PPI 18, T cruzi inh 1, Beta cell apopt 0, NLRP3 yeast inh -1, CSC inhib 2 and Calb FLC -6.

Source: PubChem BioAssay
